Results from different studies.
Protocols differ between the studies behind these lines.
CDK4: Cyclin-dependent kinase 4 (CDK4, Homo sapiens, UniProt P11802)
CDK4 with cyclin D3: Cyclin-dependent kinase 4, with cyclin D3 (CDK4, Homo sapiens, UniProt P11802)
CDK4 with cyclin D1: Cyclin-dependent kinase 4, with cyclin D1 (CDK4, Homo sapiens, UniProt P11802)

| SMILES | target | assay | conditions | remaining binding [%] |
| --- | --- | --- | --- | --- |
| C=CC(=O)N1CCC(C(=O)NCC(=O)N2CCN(c3nc(-c4cnc(N)nc4C(F)F)nc(N4CCOCC4)n3)CC2)CC1 | CDK4 | binding, competition with immobilised ligand | 1 µM | 92 |
| COc1cnc(Nc2cccc(S(N)(=O)=O)c2)nc1N1CCN(c2ccccc2)C(=O)C1 | CDK4 with cyclin D3 | binding, competition with immobilised ligand | 1 µM | 87 |
| c1ccc(N2CCN(Cc3nc4ccccc4[nH]3)CC2)nc1 | CDK4 | binding, competition with immobilised ligand | 1 µM | 100 |
| C[C@@H]1CCN(c2nccc(-c3cnn4ncccc34)n2)C1 | CDK4 | binding | 1 µM | 79 |
| CC(=O)N1CCC(c2ccc(C(=O)NC3=NCCN3)cc2C(F)(F)F)CC1 | CDK4 with cyclin D1 | cell-free assay, competition with immobilised ligand | 1 µM | 94 |
| COc1ncc2cc3ccccc3nc2c1C#N | CDK4 | cell-free assay, competition with immobilised ligand | 5 µM | 74 |
| O=C(c1ccc(Nc2nccc(-c3cc4ccccc4s3)n2)cc1)N1CCC(N2CCCC2)CC1 | CDK4 | binding, competition with immobilised ligand | 1 µM | 88 |
| COc1ccnn2ncc(-c3ccnc(N(C)C)n3)c12 | CDK4 | binding | 1 µM | 95 |
| Cc1cc(NC(=O)c2cccc(S(F)(F)(F)(F)F)c2)cc(-n2ccn3nc(-c4cccnc4)cc23)c1 | CDK4 | cell-free assay, competition with immobilised ligand | 1 µM | 79.3 |
| O=C(NCCCN1CCOCC1)c1ccc(Nc2ncc(Cl)c(-c3ccc(Cl)s3)n2)cc1 | CDK4 with cyclin D1 | binding, competition with immobilised ligand | 1 µM | 0.5 |
| Cc1cnn2ncc(-c3ccnc(N(C)C)n3)c2c1 | CDK4 | binding | 1 µM | 95 |
| Cc1cnc(Nc2ccc(C(=O)N3CCC(N4CCCC4)CC3)cc2)nc1-c1cc2ccccc2s1 | CDK4 with cyclin D3 | binding, competition with immobilised ligand | 1 µM | 2.7 |
| O=C(NCC1CCOCC1)c1n[nH]cc1NC(=O)c1c(F)cccc1F | CDK4 | binding, competition with immobilised ligand | 1 µM | 92 |
| O=C(Nc1cnc(Oc2ccc(F)cc2)nc1)N1CCc2ncccc2[C@@H]1c1ccc(F)cc1 | CDK4 with cyclin D1 | cell-free assay, competition with immobilised ligand | 1 µM | 100 |
| N[C@@H]1CCN(c2nccc(-c3cnn4ncccc34)n2)C1 | CDK4 with cyclin D3 | binding | 1 µM | 100 |
| O=C(O)[C@@H]1[C@@H](Cn2nnc3ccccc3c2=O)CC[C@H]1C(=O)c1ccc(OCCC2CCOCC2)cc1 | CDK4 with cyclin D3 | cell-free assay, competition with immobilised ligand | 1 µM | 83 |
| CN(CCCC(F)(F)F)c1nccc(-c2cnn3ncccc23)n1 | CDK4 with cyclin D1 | binding | 1 µM | 61 |
| Cc1c[nH]c2nccc(Oc3c(F)cc(Nc4cc(Cl)nc(N)n4)cc3F)c12 | CDK4 | cell-free assay, competition with immobilised ligand | 0.1 µM | 67 |
| FC(F)(F)Oc1cccc(-c2cnc3ccc(-c4ccncc4)nn23)c1 | CDK4 with cyclin D1 | cell-free assay, competition with immobilised ligand | 5 µM | 46 |
